Compounds with a hit are over-represented: about 4.2% of the library has one in this group of screens.
TAAR1 antag – antagonists of human TAAR1 | Q96RJ0 | CHO RD-HGA16 TAAR1, Fluo-8 calcium fluorescence, antagonist | inhibition, % at 3 µM | 360,000 compounds, 1.5% hits | AID 624466;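 active = inhibition above a per-plate cutoff, the mean inhibition of test compounds on that plate plus 3 SD, cut at about 49% in these data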;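 note: 0% = DMSO plus EC80 beta-PEA response and 100% = DMSO alone without agonist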
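Assay system: CHO-derived RD-HGA16 cells stably expressing human TAAR1 plus Gα16. Timing: 140 s kinetic read after compound, 140 s after agonist. Technique: kinetic Fluo-8 calcium fluorescence measurement. Measure: % inhibition of agonist calcium response.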
CHO parental Ca – signal in parental CHO cells, OX1R antagonist counter-screen | parental CHO-K1, ATP-induced calcium, Fluo-8 fluorescence | inhibition, % at 5.6 µM | 330,000 compounds, 0.63% hits | AID 463079;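 active = inhibition above that plate's mean sample inhibition plus 3 SD, cut at about 26% in these data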;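 note: 0% = ATP-challenged DMSO wells and 100% = DMSO wells without ATP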
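Test system: untransfected parental CHO cell line; also added: ATP stimulus; dosing: 5.6 µM, single dose; signal: calcium-sensitive Fluo-8 fluorescence; measure: percent inhibition of ATP-evoked calcium rise, normalized to controls; benchmarks: low control ATP plus DMSO, high control DMSO only; replication: one well per compound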
TAAR1 ag – human TAAR1 agonism | AID 624467 | Q96RJ0 | CHO RD-HGA16 TAAR1, Fluo-8 calcium fluorescence; vehicle wells 0%, saturating PEA agonist 100% | activation, % at 3 µM | 360,000 compounds, 0.99% hits;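 active = activation above the mean activation of all test compounds in the run plus 3 SD, cut at about 38% in these data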
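Test system: RD-HGA16 (CHO) cells co-expressing Gα16 and hTAAR1 / Benchmarks: DMSO vehicle as 0%, PEA at EC100 as 100% / Repeats: no replicates (n 1) / Measure: % activation from peak over basal fluorescence ratio, DMSO-to-PEA scaled / Timing: 17-24 h plating, Fluo-8 75 min 37 °C, 30 min RT / Technique: kinetic Fluo-8 calcium fluorescence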
GalR3 antagonist – blocks the human galanin receptor 3; AID 651719; O60755; HEK293 GalR3-CNG cAMP membrane potential fluorescence; galR3 body fused to GalR1 C-terminus; inhibition, % at 3 µM; 360,000 compounds, 0.44% hits;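 active = inhibition above the screen-wide average plus 3 SD, cut at about 13% in these data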;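 note: forskolin and galanin both at EC90 stimulate the cells; cAMP rise reported by CNG channel membrane potential dye signal; 0% = forskolin plus galanin with DMSO and 100% = forskolin alone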
Target sequence (O60755 1-299 limits assumed): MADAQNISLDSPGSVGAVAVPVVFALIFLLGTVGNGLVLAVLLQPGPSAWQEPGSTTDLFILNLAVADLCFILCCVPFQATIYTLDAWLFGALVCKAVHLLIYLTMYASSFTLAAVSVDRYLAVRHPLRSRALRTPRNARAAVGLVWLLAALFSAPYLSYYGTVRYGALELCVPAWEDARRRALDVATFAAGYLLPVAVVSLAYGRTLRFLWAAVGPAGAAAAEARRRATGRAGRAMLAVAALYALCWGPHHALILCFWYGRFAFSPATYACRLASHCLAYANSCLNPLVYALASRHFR
OX1R antag-1 – antagonists of human orexin 1 receptor (OX1R) | O43613 | OX1R-expressing cells, FRET antagonist read-out | 330,000 compounds, 1.8% hits | AID 485270 | inhibition, % at 6.6 µM; in the data active = inhibition mostly above about 38%, no sharp cut-off; inactive = mostly below about 40%;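 note: 0% = agonist challenge alone and 100% = reference antagonist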
Target sequence (O43613 whole entry, looked up): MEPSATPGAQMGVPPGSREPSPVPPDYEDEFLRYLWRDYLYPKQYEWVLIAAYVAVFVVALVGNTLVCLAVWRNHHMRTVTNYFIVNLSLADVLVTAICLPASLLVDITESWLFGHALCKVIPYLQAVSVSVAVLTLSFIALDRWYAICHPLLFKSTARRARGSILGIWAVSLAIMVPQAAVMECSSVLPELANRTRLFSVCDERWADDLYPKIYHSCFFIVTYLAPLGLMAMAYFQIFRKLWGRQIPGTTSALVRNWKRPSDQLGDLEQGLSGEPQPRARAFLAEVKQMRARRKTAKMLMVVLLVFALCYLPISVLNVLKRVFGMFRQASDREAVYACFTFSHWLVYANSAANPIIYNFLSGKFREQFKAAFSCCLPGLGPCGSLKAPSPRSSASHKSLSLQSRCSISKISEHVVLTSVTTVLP
OX1R antag-2 – human HCRTR1 antagonism. O43613. CHO/OX1R cells, Fluo-8 calcium fluorescence, orexin A. inhibition, % at 5 µM. 330,000 compounds, 0.43% hits;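 active = inhibition above its plate's threshold, mean inhibition of all tested compounds on the plate plus 3 SD, cut at about 37% in these data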;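 note: 0% = orexin A challenge wells and 100% = SB-334867-A antagonist wells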
TAAR1 ag conf – human TAAR1 agonism, confirmed; CHO RD-HGA16 TAAR1, Fluo-8 calcium fluorescence; scaled: DMSO 0%, maximal phenethylamine 100%; activation, % at 3 µM; 2,400 compounds, 82% hits; AID 651783; shares compounds with TAAR1 ag;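 active = activation above a cutoff set at the run's mean compound activation plus 3 SD, cut at about 39% in these data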
Ga16 ag counter – counter-screen for TAAR1 agonists: nonselective agonists in parental cells | shares compounds with TAAR1 ag | activation, % at 3 µM | 2,400 compounds, 50% hits | CHO-Ga16 parental, Fluo-8 calcium fluorescence; normalized to maximal ATP response, DMSO zero | AID 651787;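 active = activation above the run cutoff, the mean activation over all tested wells plus 3 SD, cut at about 12% in these data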;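 note: 0% = DMSO wells and 100% = maximal ATP response on the peak over basal ratio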
TAAR1 desensitize – human TAAR1 agonist that also desensitizes the receptor | shares compounds with TAAR1 ag | CHO RD-HGA16 hTAAR1, Fluo-8 calcium, beta-PEA response inhibition | inhibition, % at 3 µM | 2,400 compounds, 46% hits;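 active = inhibition above the run cutoff, the mean inhibition of all test compounds plus 3 SD, cut at about 49% in these data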;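 note: beta-PEA stimulus applied at its EC80; loss of beta-PEA calcium signal after compound pretreatment read as receptor desensitization; 0% = DMSO with beta-PEA at EC80 and 100% = DMSO alone without agonist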
Ga16 nonsel ant – counter-screen for TAAR1 agonists: nonselective Ga16 antagonists. shares compounds with TAAR1 ag. CHO-Ga16 ATP-induced calcium, Fluo-8 fluorescence. inhibition, % at 3 µM. 2,400 compounds, 39% hits. AID 651952;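 active = inhibition above the plate's mean compound inhibition plus 3 SD, computed per plate, cut at about 22% in these data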;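 note: 0% = EC80 ATP with DMSO and 100% = DMSO wells without ATP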
Active calls of the source: *; . = not tested or not shown.

SMILES	TAAR1 antag	CHO parental Ca	TAAR1 ag	GalR3 antagonist	OX1R antag-1	OX1R antag-2	TAAR1 ag conf	Ga16 ag counter	TAAR1 desensitize	Ga16 nonsel ant
COc1ccccc1-c1c(C)oc2cc(OCC(=O)OCc3ccccc3)ccc2c1=O	42.0	7.1	3.8	-4.6	15.2	3.4	.	.	.	.
N/C(=N\OC(=O)Oc1ccccc1)c1ccc(Br)cc1	-8.8	-4.1	8.6	-1.1	14.8	-32.5	.	.	.	.
O=C(O)C1CCCCC1C(=O)NCCc1ccc(F)cc1 (stereo not drawn)	33.7	-5.9	81.0*	-2.5	13.2	-22.4	92.9*	3.0	72.9*	7.3
c1ccc2c(CN3CCOCC3)c3ccccc3c(CN3CCOCC3)c2c1	-18.6	-24.8	3.1	-3.1	26.6	-16.3	.	.	.	.
COc1cccc(NC(=O)N2CCc3ccccc3C2)c1	-0.6	-2.0	46.5*	-2.3	11.3	-20.2	52.9*	1.2	13.6	10.2
S=c1[nH]ccn1CCc1ccccc1	4.0	-10.6	61.8*	-10.0	-0.3	-17.8	64.0*	-0.4	35.9	1.4
COc1ccc(C(=O)NC2CC(C)(C)Cc3c2cnn3-c2ccccc2C)c(OC)c1OC (stereo not drawn)	-40.8	-10.8	-2.8	-0.2	19.7	-40.4	.	.	.	.
O=c1[nH]cc(NCCc2ccccc2)c(=O)[nH]1	.	-21.1	.	0.9	15.9	-10.7	.	-0.5	.	16.2
COc1ccc(C(CC(=O)O)NC(=O)Nc2ccccc2)cc1OC (stereo not drawn)	9.4	-2.0	1.6	-8.9	1.7	-2.3	.	.	.	.
CCn1c(=O)c(C(=O)Nc2ccccc2C)c(O)c2ccccc21	-2.8	-9.0	16.8	-5.3	7.6	-6.0	.	.	.	.
COc1cc(CN2CCc3ccccc3C2)cc([N+](=O)[O-])c1O	58.8*	-11.7	97.9*	-8.1	32.2	-12.3	98.2*	0.8	77.2*	-5.6
O=C(Nc1ncc(S(=O)(=O)c2ccc([N+](=O)[O-])cc2)s1)c1ccccc1F	59.4*	39.0*	100.6*	-5.0	31.3	53.6*	109.7*	60.7*	83.7*	51.5*
Cc1nn(C)c(C(=O)NNC(=S)NCc2ccco2)c1Br	17.2	-7.1	79.8*	-2.4	10.3	-10.0	-0.8	5.5	7.7	0.7
COc1ccc2ccccc2c1/C=N/Nc1ccc(Cl)c(C(=O)O)c1	-0.2	-1.0	-1.9	-8.2	40.6	-7.0	.	.	.	.
O=[N+]([O-])c1ccn(-c2nc(-c3ccccc3)cc(C(F)(F)F)n2)n1	-6.5	-21.0	49.6*	-2.0	14.5	-21.1	3.7	1.3	3.6	1.5
O=C(O)C1C2C=CC(C2)C1C(=O)NCCc1cccc(Cl)c1 (stereo not drawn)	.	-9.4	.	-2.0	16.1	-3.8	.	1.4	.	9.8
Clc1cccc2c3c([nH]c12)CCNC3	40.6	-1.6	59.8*	-7.9	-0.9	-1.2	87.0*	4.1	66.0*	0.8
Cc1cc2occ(CC(=O)NNC(=O)c3ccccc3)c2cc1C	-16.1	-0.7	0.9	-4.8	10.1	-16.8	.	.	.	.
CN(/N=C/c1ccc(-c2ccc([N+](=O)[O-])cc2)o1)c1ccccc1	67.8*	52.9*	66.1*	-4.7	28.0	60.1*	44.2*	71.1*	63.5*	73.7*
COC(=O)CCC(NS(=O)(=O)OCC(Cl)(Cl)Cl)c1ccccc1 (stereo not drawn)	3.0	-14.2	19.0	-5.2	33.9	-17.9	.	.	.	.
Nc1nonc1-n1nnc(C(=O)N/N=C/c2cccc(F)c2)c1-c1ccccc1	0.3	-17.3	55.5*	-9.1	18.1	-20.2	38.5*	18.5*	16.0	10.9
COc1ccccc1N1CCN(C(=O)CN(CCc2ccccc2)S(C)(=O)=O)CC1	6.5	-15.3	5.8	-11.3	35.7	-24.0	.	.	.	.
O=C1C(Cl)=C(NCC2CCCO2)C(=O)N1CCc1ccccc1 (stereo not drawn)	13.1	-14.8	74.2*	-5.6	4.4	-18.8	51.5*	2.3	8.6	8.1
COc1ccc2[nH]c(=O)c(C(c3nnnn3CC3CCCO3)N3CCc4ccccc4C3)cc2c1 (stereo not drawn)	8.6	-16.0	61.1*	-1.9	12.0	-25.2	54.8*	6.0	15.1	20.7
CCCOC1CCCN(C(=O)c2cc(Cl)c(Cl)cc2C(=O)O)C1 (stereo not drawn)	24.4	-8.5	65.1*	-3.2	16.5	-9.3	81.6*	3.9	50.8*	14.8
SMILES	TAAR1 antag	CHO parental Ca	TAAR1 ag	GalR3 antagonist	OX1R antag-1	OX1R antag-2	TAAR1 ag conf	Ga16 ag counter	TAAR1 desensitize	Ga16 nonsel ant
CC1(Cc2ccccc2OC(F)(F)F)C(=O)Nc2ccc(OC(F)(F)F)cc21 (stereo not drawn)	6.8	.	-1.2	-6.6	.	.	.	.	.	.
c1ccc(SCCOCCN2CCc3ccccc3C2)cc1	-19.8	-13.8	50.2*	0.7	0.8	-22.3	61.5*	0.2	14.8	3.7
CC1CCCN(CCOc2ccc(Br)cc2)C1 (stereo not drawn)	-14.6	-9.8	13.9	3.5	-6.6	0.5	.	.	.	.
OCCCNc1nc(-c2ccc(Cl)cc2)nnc1-c1ccc(Br)cc1	-12.8	-7.0	-2.6	-1.3	18.8	-9.3	.	.	.	.
O=C(CCc1nc(-c2ccccc2)no1)NCCc1ccccc1	.	-13.9	.	.	18.0	-13.3	.	.	.	.
COc1ccc(CCn2c(C)nc3ccccc3c2=O)cc1OC	25.3	-10.5	11.2	-2.0	11.9	-14.0	.	.	.	.
COc1cc(/C=C/C(=O)c2ccc(O)cc2)ccc1OCC#N	-0.2	8.3	5.7	2.4	48.6	13.5	.	.	.	.
COc1cc(C(=O)NC2CCCc3ccccc32)cc(OC)c1C (stereo not drawn)	-23.4	-31.0	-2.9	-10.6	13.0	-22.6	.	.	.	.
CC(=O)c1ccccc1OCCOc1ccccc1C(C)=O	0.4	-15.4	2.8	-10.2	13.0	-24.8	.	.	.	.
CC1CCN(c2ccc3c(c2)S(=O)(=O)c2cccc(C(=O)O)c2C3=O)CC1	18.8	11.7	5.8	-5.4	8.4	-1.8	.	.	.	.
O=C(O)C1NCCc2ccccc21 (stereo not drawn)	37.8	-13.7	72.0*	0.3	7.2	-6.0	67.0*	-0.3	24.3	2.1
COc1cc(CN2CCc3ccccc3C2)ccc1O	.	14.1	.	-2.0	9.6	-5.5	.	-0.5	.	4.2

Bioassay records (PubChem)
